Here are results for ten compounds from ChEMBL document CHEMBL1144774, “Vasorelaxing alkaloids and flavonoids from Cassytha filiformis” (J Nat Prod, 2008).

In the assay the test system is Aorta. The assay can be described thus: Vasorelaxation activity in Sprague-Dawley rat aortic assessed as inhibition of phenylephrin-induced contraction. Type of assay: functional, tissue-based. The method in brief: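 Endothelium-intact aortic rings from adult male rats (280–320 g) held isometrically at 1.8 g passive tension for 60 min; endothelium confirmed by >98% relaxation to acetylcholine (3 µM). Tonic contraction to phenylephrine (0.3 µM) set as 100%. Compound added cumulatively, 0.01–100 µM, one curve per ring. IC50 taken from percent-relaxation curves; mean ± SE of n independent experiments.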

Turning to `COC1=C[C@@]23CCN(C)[C@@H](Cc4ccc(OC)c(O)c42)C3=CC1=O`, the IC50 came out at 32.8 µM. To `COc1cc2c(cc1OC)-c1c3c(cc4c1[C@H](C2)N(C)CC4)OCO3` [DICENTRINE] belongs 0.08 µM; to `COc1ccc2c(c1C(=O)O)-c1c3c(c(OC)c4c1[C@H](C2)NCC4)OCO3` [CASSYTHIC ACID], 2.48 µM; to `COc1cc(-c2oc3cc(O)cc(O)c3c(=O)c2O[C@@H]2O[C@H](CO[C@@H]3O[C@@H](C)[C@H](O)[C@@H](O)[C@H]3O)[C@@H](O)[C@H](O)[C@H]2O)ccc1O` [NARCISSIN], 16.8 µM. To `COc1ccc2c(c1OC)-c1c3c(c(OC)c4c1[C@H](C2)NCC4)OCO3` belongs 16.5 µM; to `CN1CCc2cc3c(c4c2[C@@H]1Cc1cc2c(cc1-4)OCO2)OCO3` [NEOLITSINE], 0.29 µM; to `COc1cc2c(cc1O)C(=O)c1nccc3c(OC)c4c(c-2c13)OCO4` [ISOFILIFORMINE], 32 µM. As for `COc1cc(-c2oc3cc(O)cc(O)c3c(=O)c2O[C@@H]2O[C@H](CO)[C@@H](O)[C@H](O)[C@H]2O)ccc1O`, the IC50 worked out at 23.6 µM.

Consider `COC1=C[C@@]23CCN(C)[C@@H](Cc4cc(OC)c(OC)cc42)C3=CC1=O`, for which the IC50 is 28.9 µM. To `COc1cc2c(cc1O)C[C@@H]1NCCc3c(OC)c4c(c-2c31)OCO4` [CASSYTHINE] belongs 0.09 µM.

Broadly, the IC50 is the concentration that inhibits the measured activity by half.
